# Screening results: PubChem, Sanford-Burnham Center for Chemical Genomics
# FLuc stim CS – firefly luciferase counter-screen for stimulation assays; P08659; ATPlite luciferase biochemical, luminescence, 10 min; 0 = ATP-free wells, 1 = DMSO control; activation factor at 10 µM; 200,000 tested, under 10 active; AID 1027;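 active means luciferase activation factor, scaled between plate controls, of at least 2 with compound at 10 µM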
# Target sequence (P08659 whole entry, looked up): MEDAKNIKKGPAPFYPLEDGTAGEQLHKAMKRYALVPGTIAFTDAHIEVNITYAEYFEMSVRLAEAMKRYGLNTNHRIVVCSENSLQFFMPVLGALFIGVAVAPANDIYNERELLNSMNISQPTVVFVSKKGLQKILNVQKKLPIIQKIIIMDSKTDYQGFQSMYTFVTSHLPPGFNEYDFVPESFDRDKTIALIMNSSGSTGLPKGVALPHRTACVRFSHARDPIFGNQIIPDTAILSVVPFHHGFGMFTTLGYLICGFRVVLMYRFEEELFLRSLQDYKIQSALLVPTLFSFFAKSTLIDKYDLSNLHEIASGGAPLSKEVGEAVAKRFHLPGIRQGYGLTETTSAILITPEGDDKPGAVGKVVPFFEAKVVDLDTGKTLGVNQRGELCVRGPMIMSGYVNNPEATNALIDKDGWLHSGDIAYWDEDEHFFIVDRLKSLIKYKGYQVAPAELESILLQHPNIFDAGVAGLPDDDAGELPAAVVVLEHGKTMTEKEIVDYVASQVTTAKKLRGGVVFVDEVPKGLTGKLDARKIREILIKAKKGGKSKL
#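 System: Luciferase/luciferin detection reagent, cell-free biochemical luciferase assay | Medium: PBS buffer for ATP | Dosing: Test compounds dosed from 2 mM stocks in 100% DMSO | Timing: 10 min at ambient temperature | Signal: Luminescence measurement of luciferase light output | Evaluation: Luciferase activation, seen as luminescence increase over controls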
# PPC-1+TRAIL kill – PPC-1 cancer cell killing with TRAIL present | 220,000 compounds, 0.41% hits | cell killing (% activity), % at 4 µM or 5 µM | PPC-1 cells + TRAIL, ATPLite viability luminescence;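 active means cell killing above 50% in the first pass at 4 µM, then a duplicate retest at 5 µM averaging 50% or more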;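 further: plate controls were cells with TRAIL plus DMSO for no effect and medium-only wells lacking cells for full effect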
# FLuc inh counter – Photinus pyralis luciferase inhibition counter-screen | P08659 | ATPLite firefly luciferase biochemical luminescence, 10 min | inhibition, % at 10 µM | 200,000 compounds, 1.5% hits | AID 1006;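 active means inhibition above about 50% when tested at 10 µM, limit read from the data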
# C8 TRAIL sens – caspase-8 TRAIL sensitization; inhibition (viability loss, TRAIL sensitization), % at 10 µM; NB7+C8 cells + TRAIL, ATPlite viability luminescence; 360,000 compounds, 1% hits;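 active means compounds causing at least 50% loss of cell viability in the single-dose screen, relative to plate controls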
# * marks the source's active call; other numbers are inactive results; · = not tested or not shown. Hits are enriched below; roughly 1.5% of the tested compounds scored in any of these assays.
SMILES,FLuc stim CS,PPC-1+TRAIL kill,FLuc inh counter,C8 TRAIL sens
CN(C)c1ccc(NC(=S)c2ccccn2)cc1,0.1,69.2*,94.9*,85.0*
CC[C@H](C)C1OC(=O)[C@@H](C)[C@@H](CC)NC(=O)[C@H](C)N(C)C(=O)C(C)(C)C(=O)C(C)NC(=O)[C@H](Cc2ccc(OC)cc2)N(C)C(=O)[C@H](C(C)C)N(C)C(=O)CNC(=O)[C@H](CC(C)C)N(C)C(=O)CNC1=O (stereo partly specified),·,·,·,54.7*
CSc1ccccc1-c1nnc(-c2ccc(Cl)cc2Cl)o1,0.4,24.2,59.5*,45.4
O=C1Nc2ccccc2C1Cc1ccccc1 (stereo unspecified),·,-0.6,·,-32.1
COc1ccc(-c2nc(SCC(=O)N(CC(C)C)c3c(N)n(Cc4ccccc4)c(=O)[nH]c3=O)n[nH]2)cc1,·,·,·,51.1*
CCc1ccc2oc(-c3cc(N=Cc4cccc(OC)c4O)ccc3O)nc2c1,0.2,37.3,84.1*,·
Cc1c(Cc2ccccc2)c(=O)oc2c(C)c(OCC(=O)NCC3CCC(C(=O)O)CC3)ccc12 (stereo unspecified),·,·,·,9.0
COc1ccc(-c2cc(C(=O)N3CCN(C(=O)c4ccccc4F)CC3)[nH]n2)cc1,·,·,·,-3.8
CCOC(=O)c1cn(-c2ccc(F)c(F)c2F)c2c(F)c(F)c(F)cc2c1=O,1.1,-2.0,-9.6,64.2*
O=C(OCc1ccccc1)N1CCC2CC1c1c2cccc1N1CCOCC1 (stereo unspecified),·,·,·,3.1
CC(C)NC(=O)c1cc2c(s1)CCCC2,1,21.9,4.9,3.7
CC(=O)c1cc2c(cc1C)CCCC2(C)C,·,·,·,3.9
CCOC(=O)c1[nH]c2ccc(F)cc2c1NC(=O)c1ccccc1C(=O)O,·,·,·,16.1
Cc1cc(C(=O)CSc2nncs2)c(C)n1Cc1ccco1,0.3,8.6,73.8*,28.7
CCOc1ccc(CN(C)C(=O)[C@H](Cc2ccccc2)NC(=O)OCc2ccccc2)cc1OC,·,·,·,50.6*
C[C@H](CO)N1C[C@H](C)[C@@H](CN(C)C(=O)c2ccncc2)OCc2cnnn2CCCC1=O,·,·,·,-22.3
O=C(CSCc1cccc(Br)c1)N=Nc1c(O)[nH]c2ccccc12,1,13.1,-0.6,-12.4
N#Cc1c(N)[nH]c(C(=O)c2ccccc2)c1-c1ccccc1Br,·,·,·,-5.1
CC(=O)[C@@]1(O)Cc2c(O)c3c(c(O)c2[C@H](O[C@H]2C[C@H](N)[C@H](O)[C@H](C)O2)C1)C(=O)c1ccccc1C3=O,·,·,·,81.7*
CN(C)S(=O)(=O)c1ccc(C(=O)Nc2nnc(SCC(=O)N3CCOCC3)s2)cc1,·,·,·,59.9*
COc1ccc(-c2cn(Cc3ccc4c(c3)C(=O)c3ccccc3C4=O)nn2)cc1,·,·,·,-14.4
CCCCCCCC[n+]1cccc2c3ccccc3ccc21,1.1,44.4,-6.9,59.4*
COc1ccc2c(c1)CC/C(=C\C=C\c1ccccc1OC)C2=O,0.5,12.4,51.8*,-2.5
Cc1nn(-c2ccccc2)c(Cl)c1/C=N/NC(=O)c1ccccc1NS(=O)(=O)c1cccs1,0.9,-3.4,8.4,7.7
CCC(Sc1nc(C)cc(C)n1)C(=O)Nc1nccs1 (stereo unspecified),·,·,·,-9.9
SMILES,FLuc stim CS,PPC-1+TRAIL kill,FLuc inh counter,C8 TRAIL sens
Cc1cccc(C)c1NS(=O)(=O)c1ccc(OCCNS(C)(=O)=O)cc1,0.2,8.4,81.2*,1.4
Cc1ccc(-c2nc3cc(C)ccc3o2)cc1,0.1,31.3,92.2*,53.8*
COc1ccc(Nc2nnc(SCC(=O)N3CC(=O)Nc4ccccc43)s2)cc1,0.4,25.9,55.4*,22.8
CC(=O)Nc1cccc(/C(C)=N/NC(=O)c2ccc3c(c2)OCO3)c1,0.2,36.9,75.1*,48.5
N#CCc1ccc(-c2cccc3nccn23)cc1,·,·,·,-0.3
Cn1nc(C(=O)Nc2ccc3c(c2)OCCO3)cc1C(=O)O,0.4,30.1,64.8*,47.0
O=C(/C=C/Nc1ccc(Br)cc1F)c1ccccc1,0,79.9*,95.8*,93.9*
Nc1[nH]c(N=NC(=O)c2ccc(Cl)cc2)c2ccccc12,0.5,17.3,48.2,23.8
CCOc1ccc2oc(C(=O)O)c(C)c2c1,·,-2.7,·,-11.3
CCN(CC)c1ccc(C2NC(=O)c3ccccc3N2)cc1 (stereo unspecified),·,·,·,91.9*
COc1cc(OC)cc(C(=O)NC(C(=O)N2CCc3ccccc3C2)C(C)C)c1 (stereo unspecified),·,·,·,21.2
O=C(COC(=O)c1ccc(NC(=O)C2CC=CCC2C(=O)O)cc1)c1ccccc1 (stereo unspecified),·,·,·,-19.5
Cc1ccc(-c2cc3nc4c(c(=O)n3[nH]2)CCCC4)cc1,·,·,·,60.4*
Cc1nn(-c2ccccc2)c(Cl)c1/C=N/NC(=O)c1ccn[nH]1,·,·,·,75.1*
CC1CCCN(C(=O)CN2C(=O)CSc3ccc(S(=O)(=O)N4CCOCC4)cc32)C1 (stereo unspecified),·,·,·,7.8
Cc1cccc2sc(NNC(=O)c3ccc(S(=O)(=O)N4CCCC(C)C4)cc3)nc12 (stereo unspecified),1,12.4,0.8,66.9*
COc1cc(C(=O)Nc2cc(C)ccn2)cc(OC)c1OC,1,29.4,-2.6,-2.6
O=C(N/N=C/c1ccc[nH]1)c1ccc(Cl)cc1,0.4,25.1,57.2*,13.6
COc1cc(OC)cc(C(=O)NC(C(=O)Nc2ccc3c(c2)OCCO3)C(C)C)c1 (stereo unspecified),·,·,·,-14.2
N#Cc1ccc(NC(=O)Nc2ccc(Cl)cc2)cc1,1,-0.2,3.9,57.8*
CN1CCN(c2ccccc2NC(=O)Cc2cn(C)c3ccccc23)CC1,1.1,13.8,-7.5,35.6
CCn1c2c(c(=N)c3c1CCC3)CCC2,1.1,11.5,-8.8,25.5
O=C(O/N=C1/CCCc2occc21)c1ccc(F)cc1,0.2,-8.3,80.0*,-4.4
Cc1c(C(=O)Nc2cnccn2)oc2ccccc12,0.9,12.8,8.4,19.4
O=C(N/N=C/c1cc(Cl)ccc1O)c1ccccc1Br,1,20.5,-2.4,52.5*
SMILES,FLuc stim CS,PPC-1+TRAIL kill,FLuc inh counter,C8 TRAIL sens
CC1(C)CC(=O)C=C(c2cccs2)C1,·,·,·,-19.3
Cc1csc(SCC(=O)c2cc(C)n(Cc3cccs3)c2C)n1,0.1,30.3,88.8*,78.9*
COc1ccccc1C=NN=C(NN=Cc1ccccc1OC)NN=Cc1ccccc1OC,·,·,·,68.8*
O=C(c1cccs1)c1ccc(-c2cccs2)s1,0.2,25.0,78.4*,50.6*
O=C(/C=C/Nc1ccccc1F)c1ccc(Br)cc1,0.2,40.4,79.6*,68.0*
Cc1cc(=O)[nH]c2nnc(-c3ccc(Cl)cc3)n12,·,·,·,67.7*
Cn1c(=O)c2c(O)c(C=Nc3ccc(F)cc3)c(=O)n(C)c2n(C)c1=O,·,5.9,·,·
Cc1ccc(S(=O)(=O)N2[C@H](CC(=O)OCc3ccccc3)OC[C@@H]2C(C)C)cc1,·,·,·,-6.1
Cc1cc(C)cc(C(=O)Nc2nc3ccccc3[nH]2)c1,·,·,·,50.4*
CN(C)c1ccc(NC(=O)Oc2ccccc2)cc1,0.3,-25.5,74.0*,-0.6
O=C(Nc1ccccc1C(=O)N1CCCCC1)c1cccc(S(=O)(=O)N2CCOCC2)c1,1,13.5,-0.4,-6.8
COc1c(N)c2c(c([N+](=O)[O-])c1OC)C(=O)OC2,·,·,·,1.3
CC1(C)CCC[C@]2(C)[C@H]3Cc4cc(O)ccc4O[C@]3(C)CC[C@@H]12,·,·,·,0.7
Cc1ccc(-n2ncc3c(N4CCCC(C)C4)ncnc32)c(C)c1 (stereo unspecified),·,21.4,·,27.6
CCOc1ccc(NC(=O)Nc2ccccc2C(N)=O)cc1,0.1,-11.4,93.3*,1.0
CC(=O)Oc1ccc(-c2nc(-c3cccnc3)no2)cc1,0.4,23.9,59.8*,20.4
Cc1cc(C(=O)Cn2cc(C(F)(F)F)ccc2=O)c(C)n1-c1ccccc1,1,16.8,1.0,-7.5
